Compound activity (PubChem)
XBP1 UPR activ: activators of adaptive XBP1 UPR arm, primary screen, cell-based, CHO-XBP1 luciferase reporter, luminescence, uHTS | IRE1-XBP1 UPR activation; percent of tunicamycin response, DMSO as zero | activation, % at 20 µM | hit rate 0.33% among 330,000 | AID 463104, 2010;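 active = versus positive control, 20 µM dose yields 30% or more activation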;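 note: 100% = tunicamycin at 10 µg/mL and 0% = DMSO only wells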
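Material: CHO-XBP1 cells stably carrying IRE1-XBP1-driven luciferase reporter / Amount: 1000 cells per well / Compound: 20 µM, 1% DMSO / Times: 6 h treatment, 37 °C / Detection: luciferase luminescence / Measure: % activation of reporter signal versus tunicamycin and DMSO controls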
Hep lipid drop: inhibitors of hepatocyte lipid droplet formation, primary screen, imaging, high-throughput imaging, BODIPY stain | AML12 mouse hepatocytes, oleate lipid droplets | inhibition, % at 6.5 µM | hit rate 0.4% among 240,000 | AID 1656, 2009;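 active = lipid droplet intensity inhibited by at least 50%, with more than 500 cells counted; inconclusive = wells with under 300 cells, treated as cytotoxic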
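Material: mouse AML12 hepatocyte cell line, fixed after treatment; Timing: compound with oleate, overnight; Technique: high-content imaging of BODIPY-stained droplets and DAPI nuclei; Probe or stimulus: oleate, 100 µM final; Dosing: compound at 6.5 µM only.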
CHOP inhibitor: inhibitors of CHOP promoter induction, primary screen, cell-based, unfolded protein response, luciferase reporter | inhibition, % at 10 µM | hit rate 3.8% among 220,000 | AID 2732, 2010 | CHO-K1 CHOP-promoter luciferase, tunicamycin-induced, 15-18 h;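 active = compounds that reduced the stress-induced luciferase reporter signal by more than about 70% of percent inhibition, limit read from the data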;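 note: 0% = tunicamycin plus vehicle and 100% = wells without tunicamycin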
ANO1 activ: TMEM16A chloride channel activators or potentiators, primary screen, cell-based, HTS. HEK293 TMEM16A/YFP-H148Q/I152L, iodide quench fluorescence; active compounds read low. Anoctamin-1 (Mus musculus), Q8BHY3. B-score at 10 µM. hit rate 0.3% among 340,000;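 active = fluorescence-ratio B-score plate-corrected deviation score at least 3 library SD below zero, with starting fluorescence score within 5 deviations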;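 note: channel opened by trigger with iodide after compound preincubation; score built on the fluorescence ratio of max minus min over baseline; more negative score means more quench and so TMEM16A activation or potentiation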
Target sequence (Q8BHY3 whole entry, looked up): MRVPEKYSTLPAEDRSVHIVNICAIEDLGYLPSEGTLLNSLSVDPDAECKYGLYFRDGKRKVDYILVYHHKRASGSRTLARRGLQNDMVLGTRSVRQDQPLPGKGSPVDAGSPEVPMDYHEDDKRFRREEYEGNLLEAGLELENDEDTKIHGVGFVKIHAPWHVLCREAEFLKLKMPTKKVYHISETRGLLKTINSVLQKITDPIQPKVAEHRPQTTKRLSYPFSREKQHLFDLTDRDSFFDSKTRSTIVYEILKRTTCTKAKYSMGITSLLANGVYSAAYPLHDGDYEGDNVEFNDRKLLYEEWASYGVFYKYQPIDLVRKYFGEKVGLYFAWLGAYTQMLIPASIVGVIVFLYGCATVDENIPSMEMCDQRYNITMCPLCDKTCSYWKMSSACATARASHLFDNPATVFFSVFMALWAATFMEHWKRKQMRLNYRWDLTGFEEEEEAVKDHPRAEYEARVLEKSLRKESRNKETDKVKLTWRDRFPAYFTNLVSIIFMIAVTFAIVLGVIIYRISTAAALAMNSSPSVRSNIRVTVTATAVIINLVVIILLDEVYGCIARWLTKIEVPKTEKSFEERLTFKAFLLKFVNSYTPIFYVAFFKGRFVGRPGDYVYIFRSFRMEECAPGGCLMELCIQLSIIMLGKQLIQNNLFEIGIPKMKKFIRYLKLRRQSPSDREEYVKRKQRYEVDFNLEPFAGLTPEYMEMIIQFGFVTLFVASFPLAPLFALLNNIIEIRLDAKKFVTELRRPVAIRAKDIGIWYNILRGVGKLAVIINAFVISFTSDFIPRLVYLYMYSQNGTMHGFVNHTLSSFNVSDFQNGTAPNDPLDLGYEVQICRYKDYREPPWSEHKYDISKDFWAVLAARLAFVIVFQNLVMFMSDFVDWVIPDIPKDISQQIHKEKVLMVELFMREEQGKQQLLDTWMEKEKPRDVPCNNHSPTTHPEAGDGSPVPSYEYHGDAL
TMEM16A inh: TMEM16A chloride channel inhibitors, primary screen, cell-based, HTS | Anoctamin-1 (Mus musculus), Q8BHY3 | HEK293 TMEM16A/YFP iodide influx fluorescence, ionomycin | normalized B-score (activity score, 25-100; higher = stronger inhibition) at 10 µM | hit rate 1.2% among 310,000 | AID 588511, 2011;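 active = ratio plate-corrected score three or more library SD toward inhibition, starting fluorescence score within five deviations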;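 note: score derived from kinetic fluorescence span divided by baseline fluorescence per well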
UPR CHOP act: activators of apoptotic CHOP UPR arm, primary screen, cell-based, CHO-CHOP luciferase reporter, luminescence, uHTS; UPR activation; percent of tunicamycin response over DMSO baseline; hit rate 0.34% among 330,000; activation, % at 10 µM; AID 449763, 2010;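 active = at 10 µM dose, activation of 40% or more, normalized to positive control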;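 note: 100% = tunicamycin at 10 µg/mL and 0% = DMSO alone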
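Test system: CHO-CHOP cells, stable luciferase reporter of PERK-eIF2a-CHOP signalling | Quantity: 500 CHO-CHOP cells per well | Buffer or medium: F12 plus 10% serum | Compound dosing: 10 µM single point, 0.5% DMSO | Schedule: 6 h compound treatment, 37 °C | Signal: Luciferase luminescence | Control set: Tunicamycin high control, DMSO low control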
Lipid drop inh: hepatocyte lipid droplet accumulation inhibitors, confirmation, imaging, AML12 mouse hepatocytes, single concentration, high-content; shares compounds with Hep lipid drop; BODIPY lipid droplet imaging; droplets induced with 100 µM oleic acid; inhibition, % at 5.2 µM; hit rate 65% among 870; AID 463183, 2010;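 active = inhibition of lipid droplet metric at least 50%, with more than 300 cells in each of four replicates; inconclusive = wells under 300 cells, flagged as toxic or low count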;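 note: plate controls were DMSO with oleic acid for no effect and 5 µM Triacsin-C for full effect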
AML12 tox img: AML12 hepatocyte cytotoxicity, counter-screen for hepatic lipid droplet formation project, imaging, DAPI nuclear morphology imaging. AML12 mouse hepatocytes; active compounds read high; cells fed 100 µM oleate overnight. shares compounds with Hep lipid drop. hit rate 3% among 870. AID 463200, 2010. z-score at 5 µM; in the data active = z-score above about 6.3;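 note: compound exposure lasted overnight at 37 °C before fixation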
AML12 tox ATP: AML12 hepatocyte cytotoxicity, confirmation, cytotoxicity control for hepatic lipid droplet formation project, cell-based, single concentration; shares compounds with Hep lipid drop; AML12 mouse hepatocyte viability, ATP luminescence; cells loaded with 100 µM oleic acid; cytotoxicity, % at 50 µM; 530 tested, under 10 active; AID 463219, 2010;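 active = cytotoxicity above 50% in each of four replicates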;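 note: compound exposure lasted overnight at 37 °C before the ATP read; 0% = DMSO-treated cells and 100% = wells with no cells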
Numbers without * were called inactive; i = inactive; ? = inconclusive; . = no result shown. The list is not random: actives were taken first. Their share in the collection is about 4.2%.

SMILES	XBP1 UPR activ	Hep lipid drop	CHOP inhibitor	ANO1 activ	TMEM16A inh	UPR CHOP act	Lipid drop inh	AML12 tox img	others
Cc1cc(C)c2nc(SCC(=O)N3CC(=O)Nc4ccccc43)c(C#N)cc2c1	11	163*	.	i	i	6	-307	22*
COc1cc(CC(=O)OCC(=O)NC2CCCC2)cc(OC)c1OC	-4	.	.	i	.	0	.	.
CCOC(=O)Cn1nc(-c2ccccc2)nc1-c1ccccc1	1	.	-4	i	i	0	.	.
C=C(C)C(=O)N1CC2(CC(c3cccc(NC(=O)/C=C\C=C/C)c3)=NO2)C[C@H]1C(N)=O (stereo not given in full)	0	54*	8	i	i	-3	34	-0.38
O=C(CCc1ccccc1)NNC(=O)c1ccc(Cl)cc1	-2	4	.	i	i	2	.	.
Cc1cccc(Oc2ccc(Cl)cc2N)c1	0	58*	22	i	i	4	29	-0.35
COc1cccc(N=CC=C2OC(C)(C)C(C)(C)O2)c1	3	66*	12	i	i	3	12	-0.37
COc1ccc(N(C(C)=O)S(=O)(=O)c2cccc3cccnc23)cc1	-2	-4	7	i	i	-1	.	.
Nc1cc(Nc2ccccc2)c2nonc2c1[N+](=O)[O-]	0	101*	.	i	i	-2	110*	0.69	AML12 tox ATP=3
N#CCC(=O)N/N=C/c1cc([N+](=O)[O-])ccc1N1CCCC1	1	-2	-2	i	i	0	.	.
COC(=O)c1ccccc1NC(=O)c1cccc(NC(=O)c2ccc(Br)o2)c1C	-2	62*	25	i	i	0	96*	0.025	AML12 tox ATP=12
COc1ccc(N(C)C(=O)c2onc3c2CCCC3)cc1	1	-7	23	i	i	2	.	.
CCCCCCC1/C(=N\NC(=O)c2ccccc2)CCC1C(=O)OC (stereo not given)	-1	.	.	i	i	-1	.	.
COc1ccc(Br)cc1CNC(=O)CCCc1cn(C)c2ccccc12	-1	70*	13	i	i	0	94*	-0.28
O=C(NCc1ccc2c(c1)OCO2)c1cc(-c2ccccc2)c(N2CCOCC2)s1	-4	73*	.	i	i	0	109*	-1.1	AML12 tox ATP=-8
Cc1onc(-c2ccccc2)c1-c1nnc(-c2ccccc2C(F)(F)F)o1	-2	-3	19	i	i	-2	.	.
CC1=NN(c2ccccc2)C(=O)/C1=C/c1cccs1	1	1	2	i	i	0	.	.
O=C(COc1cccc(C(F)(F)F)c1)NNC(=O)c1ccc(=O)[nH]c1	-1	.	.	i	.	-1	.	.
CCOC(=O)c1c(C)[nH]c(N=Nc2ccccc2C)c1C	1	68*	48	i	i	4	106*	-0.67	AML12 tox ATP=11
CCN(CC)C(=O)c1[nH]cnc1C(=O)Nc1ccc(Cl)cc1	-2	.	.	i	.	3	.	.
CC(=O)Nc1ccc(NC(=O)C(C)OC(=O)CC23CC4CC(CC(Br)(C4)C2)C3)cc1 (stereo not given)	-1	.	.	i	.	-1	.	.
O=S1(=O)N=C(Oc2cccc3ccccc23)c2ccccc21	3	66*	10	i	i	-3	23	-0.32
O=C(CCC(=O)Nc1cccc(C(F)(F)F)c1)NCC1CCCO1 (stereo not given)	0	-1	.	i	i	-1	.	.
O=C(NCCc1ccccc1)c1ccc2c(=O)[nH]c3c(C(=O)NCC4CCCO4)sc(=S)n3c2c1 (stereo not given)	-2	-1	.	i	i	1	.	.
CCN(CC(=O)Nc1ccc(NC(C)=O)cc1)C(=O)CSCc1c(C)noc1C	-3	.	.	i	i	1	.	.
SMILES	XBP1 UPR activ	Hep lipid drop	CHOP inhibitor	ANO1 activ	TMEM16A inh	UPR CHOP act	Lipid drop inh	AML12 tox img	others
Cc1[nH]c2ccccc2c1/C=N/Nc1ccccc1[N+](=O)[O-]	9	85*	43	i	i	8	114*	0.4
COc1ccc(CCNC(=O)c2cc(-c3ccccc3)c(N3CCOCC3)s2)c(OC)c1OC	-1	96*	.	i	i	2	107*	0.029	AML12 tox ATP=-6
Cc1cc(S(=O)(=O)Nc2ccc(C(=O)NCC(c3ccco3)N(C)C)cc2)ccc1F (stereo not given)	3	.	.	i	i	0	.	.
CN1C(=O)[C@H]2[C@@H](C3CC3)N3C(=O)CN(Cc4ccccn4)C(=O)[C@@]3(Cc3ccccc3)[C@H]2C1=O	-1	60*	.	i	i	0	6	-0.62
CC(C1CC1)N(Cc1ccccc1)C(=S)Nc1ccccc1 (stereo not given)	-1	-23	5	i	i	2	.	.
Cc1ccc(NC(=S)NNc2ncc(C(F)(F)F)cc2Cl)cc1	-3	28	57	i	i	1	.	.
CCC(C)NCCOc1ccc(C(C)(C)c2ccccc2)cc1 (stereo not given)	-2	51*	3	i	i	0	28	-0.5
C[C@@H]1Cc2c(O)c(O)cc(O)c2C(=O)O1	-5	-20	-22	i	i	-2	.	.
Cc1c(C(=O)Nc2ccc(OC(F)(F)F)cc2)sc2nc3n(c(=O)c12)CCC3	1	.	41	i	i	3	.	.
COC(=O)c1cn(NC(=O)c2ccc([N+](=O)[O-])cc2Cl)c(=O)c2ccccc12	-1	50*	42	i	i	1	25	0.56
COc1c([N+](=O)[O-])cc(C(=O)NNC(=O)c2ccc(C)cc2)cc1[N+](=O)[O-]	1	56*	.	i	i	0	32	0.11
CCN(CC)S(=O)(=O)c1cc(Cl)ccc1OC	4	-20	8	i	i	1	.	.
COc1ccccc1-n1nnnc1SCC(=O)NCC1CCCO1 (stereo not given)	-2	.	.	i	i	0	.	.
